According to ChEMBL document CHEMBL1140132, “Virtual screening, identification, and biochemical characterization of novel inhibitors of the reverse transcriptase of human immunodeficiency virus type-1” (J Med Chem, 2008):
Calls of active or inactive are those of the source. No cut-off for these calls is given here.

What was measured:
[1] = system: Human immunodeficiency virus 2; assay: Inhibition of DNA dependent DNA polymerase activity of HIV2 recombinant reverse transcriptase at 140 uM
[2] = system: Human immunodeficiency virus 1; assay: Antiviral activity against HIV1 infected in human 293T cells assessed as inhibition of pseudovirus infection; format: functional, organism-based; settings: Human immunodeficiency virus 1, HEK-293T
[3] = target: Human immunodeficiency virus type 1 reverse transcriptase (Human immunodeficiency virus 1) (UniProt Q72547); assay: Inhibition of HIV1 BH10 recombinant reverse transcriptase p66/p51 RNase H activity assessed as residual enzyme activity
Outline: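 FRET RNase H assay: RT at 6 nM with 1 mM DTT, incubated with a fluorescein-RNA/DNA-dabcyl hybrid substrate ± inhibitor for 30 min at 37 °C. Hydrolysis is read as emitted fluorescence, in triplicate. Residual activity is relative to the inhibitor-free control.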

[4] = system: Human immunodeficiency virus type 1 reverse transcriptase (Human immunodeficiency virus 1), Q72547 [L100I,K103N]; assay: Inhibition of DNA dependent DNA polymerase activity of HIV1 reverse transcriptase L100I/K103N mutant expressed in Escherichia coli DH5alpha
Outline: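 DDDP assay on activated herring sperm DNA (20 µg/mL final) with all four dNTPs, at 37 °C with 1% DMSO. Inhibitor in DMSO is premixed into the buffer before RT is added. Read-out is dNTP incorporation. Dose-response is fitted to a four-parameter logistic for IC50. Values are means of three independent experiments.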

[5] = system: Human immunodeficiency virus 1; assay: Antiviral activity against HIV1 infected in human 293T cells; format: functional, organism-based; settings: Human immunodeficiency virus 1, HEK-293T
[6] = system: Human immunodeficiency virus 1; assay: Antiviral activity against HIV1 infected in human CEM cells; format: functional, organism-based; settings: Human immunodeficiency virus 1, CCRF-CEM
[7] = system: Human immunodeficiency virus 1; assay: Antiviral activity against HIV1 infected in 8186 T cells; format: functional, organism-based; settings: Human immunodeficiency virus 1, T-cell
Escherichia coli = assay: Inhibition of DNA dependent DNA polymerase activity of Escherichia coli DNA polymerase 1 Klenow fragment assessed as residual enzyme activity at 50 ug/ml relative to control
[8] = system: Human immunodeficiency virus 1; assay: Antiviral activity against HIV1 infected in human 721.221 B lymphocytes assessed as inhibition of pseudovirus infection; settings: Human immunodeficiency virus 1, 721.221
[9] = Selectivity index, ratio of inhibition of DNA dependent DNA polymerase activity of Escherichia coli DNA polymerase 1 Klenow fragment to inhibition of DNA dependent DNA polymerase activity of HIV1 BH10 recombinant reverse transcriptase p66/p51
Outline: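 Ratio of residual Klenow fragment DNA-dependent DNA polymerase activity to residual HIV-1 RT activity. Both enzymes were assayed side by side under identical conditions: activated herring sperm DNA at 20 µg/mL, all four dNTPs, 37 °C, 1% DMSO, compound at 50 µg/mL.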

[10] = target: T1, Human immunodeficiency virus type 1 reverse transcriptase (Human immunodeficiency virus 1, UniProt Q72547); assay: Inhibition of RNA dependent DNA polymerase activity of HIV1 BH10 recombinant reverse transcriptase p66/p51 assessed as residual enzyme activity at 616 nM using rA.dT substrate by steady state kinetic assay
[11] = target: Human immunodeficiency virus type 1 reverse transcriptase (Human immunodeficiency virus 1) (UniProt Q72547); assay: Inhibition of RNA dependent DNA polymerase activity of HIV1 BH10 recombinant reverse transcriptase p66/p51 assessed as residual enzyme activity at 616 nM using variable enzyme levels by steady state kinetic assay relative to control
[12] = target: T1, Human immunodeficiency virus type 1 reverse transcriptase; assay: Inhibition of DNA dependent DNA polymerase activity of HIV1 BH10 recombinant reverse transcriptase p66/p51 assessed as residual enzyme activity
Outline: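 Recombinant RT DNA-dependent DNA polymerase assay at 37 °C in 1% DMSO, with the inhibitor premixed into buffer before RT was added. Template was activated herring sperm DNA, 20 µg/mL final, with all four dNTPs. Compound present at 50 µg/mL final.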

[13] = Selectivity index, ratio of CC50 for human 721.221 cells to IC50 for HIV1 pseudovirus infection; format: functional
Outline: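 CC50 in 721.221 cells from a 72 h XTT viability assay, divided by IC50 against infection by VSV-G-pseudotyped HIV-1 GFP reporter virus. For the infection assay, cells were infected with 5.6 µg/mL Polybrene and 1% DMSO in RPMI, then fixed at 48–72 h and analysed by flow cytometry. IC50 came from a four-parameter logistic fit.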

[14] = Cytotoxicity against human 721.221 cells after 72 hrs by XTT assay; format: cell-based
Outline: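 721.221 B lymphocytes incubated 72 h at 37 °C with a range of inhibitor concentrations, each concentration in triplicate. Viability read by XTT absorbance at 450 nm, with 620 nm reference. CC50 is the concentration reducing viability by 50% versus the inhibitor-free control.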

[15] = system: Human immunodeficiency virus 2; assay: Inhibition of RNA dependent DNA polymerase activity of HIV2 recombinant reverse transcriptase at 140 uM
[16] = target: Human immunodeficiency virus type 1 reverse transcriptase (Human immunodeficiency virus 1, UniProt Q72547, Y181C); assay: Inhibition of RNA dependent DNA polymerase activity of HIV1 reverse transcriptase Y181C mutant expressed in Escherichia coli BL21
[17] = target: T1, Human immunodeficiency virus type 1 reverse transcriptase; assay: Inhibition of RNA dependent DNA polymerase activity of HIV1 BH10 recombinant reverse transcriptase p66/p51 assessed as residual enzyme activity at 616 nM using dTTP substrate by steady state kinetic assay
[18] = target: T1, Human immunodeficiency virus type 1 reverse transcriptase; assay: Inhibition of RNA dependent DNA polymerase activity of HIV1 BH10 recombinant reverse transcriptase p66/p51 assessed as residual enzyme activity
Outline: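 Recombinant RT RNA-dependent DNA polymerase activity measured as [3H]dTTP incorporation into poly(rA)n·oligo(dT)12-18 at 37 °C in 1% DMSO. Inhibitor was mixed into buffer before RT was added. Compound present at 50 µg/mL final.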

In the case of `Cc1ccnc2c1NC(=O)c1cccnc1N2C1CC1` [NEVIRAPINE], the Activity [1] is reported as “inactive”, the IC50 [2] is reported as 14 nM and the Activity [3] is reported as “inactive”. For the same compound, the Activity [4] was “Active”, the IC50 [5] was 50 nM and the IC50 [6] was 24 nM. It also gave an IC50 [7] of 40 nM and an Activity (Escherichia coli) of 47.5%.
For `COc1cccc(CCNC(=S)Nc2ccc(Br)c(C)c2)c1OC`, the IC50 [8] was 7700 nM.
Work on `CCCOCCCNC(=S)Nc1ccc(Br)cc1` yielded a Ratio [9] of 1.7 and an Activity (Escherichia coli) of 48.4%.
`Cc1ccc(NC(=S)N2CCc3c([nH]c4ccccc34)C2)c(Cl)c1` gave an IC50 [8] of over 20000 nM.
With `CCCOCCCNC(=S)Nc1cc(OC)c(Cl)cc1OC` the IC50 [8] was 170 nM, the Ki [10] was 1800 nM and the Activity [3] was “inactive”. The Activity [11] was 59%, the Activity [4] was “Active” and the Ratio [9] was 7.4. For the same compound, the IC50 [12] was 940 nM, the “Ratio CC50/IC50” value [13] was 345 and the Activity (Escherichia coli) was 62.2%. For the same compound, the CC50 at 72 h [14] was 58000 nM, the inhibition [15] was 50% and the IC50 [16] was 70000 nM. For the same compound, the Ki [17] was 1100 nM and the IC50 [18] was 510 nM.
For `CCCOCCCNC(=S)Nc1ccc(Cl)cc1Cl`, the Ratio [9] was 0.2 and the Activity (Escherichia coli) was 13.2%.
`CC(C)(C)CNC(=O)Nc1cc(C(F)(F)F)cc(C(F)(F)F)c1` showed an IC50 [8] of over 20000 nM.
`CCCCc1ccc(NC(=S)NCCCOCCC)c(C)c1` gave a Ratio [9] of 0.2 and an Activity (Escherichia coli) of 4.5%.
For `CCCCc1ccc(NC(=S)NCCCOCCC)cc1`, the Ratio [9] was 2.4 and the Activity (Escherichia coli) was 74.2%.
For `CCCOCCCNC(=S)Nc1ccc(N(C)C)cc1`, the Ratio [9] was 0.2 and the Activity (Escherichia coli) was 11.1%.
Work on `CCOC(=O)CCCNC(=S)Nc1ccc(Cl)c(C(F)(F)F)c1` yielded an IC50 [8] of 1600 nM.
`CCCOCCCNC(=S)Nc1cc(OC)ccc1OC` showed an IC50 [8] of 3000 nM.
Compound `CCCOCCCNC(=S)Nc1cc(C)c(C)cc1C` has a Ratio [9] of 2.9 and an Activity (Escherichia coli) of 64.4%.
Work on `S=C(NCc1ccco1)Nc1ccc(Cl)cc1` yielded an IC50 [8] of over 20000 nM.
`S=C(NCc1ccco1)N1CCO[C@H](COc2cncc(Cl)c2)C1` showed an IC50 [8] of over 20000 nM.
For `CCCOCCCNC(=S)Nc1cccc(C(=O)OCC)c1`, the Ratio [9] was 1.2 and the Activity (Escherichia coli) was 56.6%.
Compound `C=CCOc1nc(OCC=C)nc(OC[C@@H]2CN(C(=S)NCc3ccco3)CCO2)n1` has an IC50 [8] of over 20000 nM.
Work on `CCCOCCCNC(=S)Nc1ccc(Br)c(Cl)c1` yielded a Ratio [9] of 0.2 and an Activity (Escherichia coli) of 1%.
`CCCOCCCNC(=S)Nc1cccc(Cl)c1C` gave a Ratio [9] of 0.4 and an Activity (Escherichia coli) of 10.8%.
`CCCOCCCNC(=S)Nc1ccc(F)cc1Br` showed a Ratio [9] of 1.2 and an Activity (Escherichia coli) of 47.6%.
In the case of `CCCOCCCNC(=S)Nc1cccc(C#N)c1`, the Ratio [9] is reported as 1.1 and the Activity (Escherichia coli) is reported as 75.2%.
`COc1ccccc1NC(=S)NCc1ccco1` gave an IC50 [8] of over 20000 nM.
For `COc1ccc(CCn2cc(NC(=O)CCc3ccoc3)cn2)cc1OC`, the IC50 [8] was over 20000 nM.
Compound `CCCOCCCNC(=S)Nc1ccc(Cl)cc1C` has an IC50 [8] of 2600 nM and an Activity (Escherichia coli) of 47.5%.
`CCOC(=O)CCN(Cc1ccco1)C(=S)Nc1cccc(OC)c1` showed an IC50 [8] of over 20000 nM.
For `C[C@H](NC(=S)Nc1ccc(Cl)cc1)c1ccccc1`, the IC50 [8] was 4000 nM.
Compound `CCCOCCCNC(=S)Nc1ccc(Br)c(C)c1` has a Ratio [9] of 0.6 and an Activity (Escherichia coli) of 14.4%.
Work on `CCCOCCCNC(=S)Nc1cc(Cl)ccc1OC` yielded an IC50 [8] of 320 nM, a Ratio [9] of 3.2 and an Activity (Escherichia coli) of 50.8%.
In the case of `CCCOCCCNC(=S)Nc1ccccc1Cl`, the Ratio [9] is reported as 1.2 and the Activity (Escherichia coli) is reported as 59.3%.
For `O=S(=O)(Nc1n[nH]cc1Br)c1cccc2nsnc12`, the IC50 [8] was 370 nM, the Activity [3] was “inactive” and the Activity [4] was “Active”. For the same compound, the IC50 [12] was 3300 nM, the “Ratio CC50/IC50” value [13] was over 446 and the inhibition [15] was 50%. It also gave an IC50 [16] of 20000 nM and an IC50 [18] of 2800 nM.
Work on `CCCOCCCNC(=S)Nc1ccc(C(C)(C)C)cc1` yielded a Ratio [9] of 0.4 and an Activity (Escherichia coli) of 13.8%.
In the case of `CCCOCCCNC(=S)Nc1ccc(Cl)c(C(F)(F)F)c1`, the Ratio [9] is reported as 0.5 and the Activity (Escherichia coli) is reported as 2.2%.
Work on `CCCOCCCNC(=S)Nc1cccc(OC)c1` yielded a Ratio [9] of 3.2 and an Activity (Escherichia coli) of 98.7%.
With `Cc1ccc(CCN2C(=O)CS[C@@H]2c2ccc(C)o2)cc1` the IC50 [8] was over 20000 nM.
Compound `CCCOCCCNC(=S)Nc1cc(C)ccc1OC` has an IC50 [8] of 890 nM, a Ratio [9] of 4.3 and an Activity (Escherichia coli) of 71.7%.
Work on `CCCOCCCNC(=S)Nc1cc(C)ccc1Cl` yielded an IC50 [8] of 670 nM, a Ratio [9] of 4.4 and an Activity (Escherichia coli) of 76.5%.
Work on `Cc1cc(NC(=S)NCCC2=CCCCC2)ccc1Br` yielded an IC50 [8] of 230 nM.
`S=C(NCc1ccco1)NC1CCCCC1` showed an IC50 [8] of over 20000 nM.
In the case of `CCCOCCCNC(=S)Nc1ccccc1OCC`, the IC50 [8] is reported as 430 nM, the Ratio [9] is reported as 5.4 and the Activity (Escherichia coli) is reported as 87.1%.
In the case of `CCCOCCCNC(=S)Nc1cc(F)ccc1F`, the Ratio [9] is reported as 0.6 and the Activity (Escherichia coli) is reported as 47.5%.
With `CCCOCCCNC(=S)Nc1ccc(C(=O)OC)cc1` the Ratio [9] was 0.2 and the Activity (Escherichia coli) was 2.6%.
